Data from ChEMBL document CHEMBL1153905, “Functionalized 3-benzylidene-indolin-2-ones: inducers of NAD(P)H-quinone oxidoreductase 1 (NQO1) with antiproliferative activity” (Bioorg Med Chem, 2009).

What was measured:
[1] = Cytotoxicity against mouse Hepa-1c1c7 cells after 48 hrs by MTT assay; format: cell-based; settings: hepa-1c1c7, 48 h
Outline: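 Murine hepatoma cells in α-MEM with 10% heat- and charcoal-treated fetal calf serum, passages 6–17; MTT read-out as for the cancer lines but with 48 h compound exposure. Highest concentration tested 25 µM. IC50 from survival-versus-concentration curve; mean and SD, n = 3.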

[2] = target: T1, CYP1A1 (Mus musculus, UniProt P00184); experiment: Induction of CYP1A1 activity in mouse Hepa-1c1c7 cells assessed as induction ratio at 50 nM after 48 hrs by EROD assay relative to control; format: ADME, cell-based
T1 sequence (P00184 whole entry): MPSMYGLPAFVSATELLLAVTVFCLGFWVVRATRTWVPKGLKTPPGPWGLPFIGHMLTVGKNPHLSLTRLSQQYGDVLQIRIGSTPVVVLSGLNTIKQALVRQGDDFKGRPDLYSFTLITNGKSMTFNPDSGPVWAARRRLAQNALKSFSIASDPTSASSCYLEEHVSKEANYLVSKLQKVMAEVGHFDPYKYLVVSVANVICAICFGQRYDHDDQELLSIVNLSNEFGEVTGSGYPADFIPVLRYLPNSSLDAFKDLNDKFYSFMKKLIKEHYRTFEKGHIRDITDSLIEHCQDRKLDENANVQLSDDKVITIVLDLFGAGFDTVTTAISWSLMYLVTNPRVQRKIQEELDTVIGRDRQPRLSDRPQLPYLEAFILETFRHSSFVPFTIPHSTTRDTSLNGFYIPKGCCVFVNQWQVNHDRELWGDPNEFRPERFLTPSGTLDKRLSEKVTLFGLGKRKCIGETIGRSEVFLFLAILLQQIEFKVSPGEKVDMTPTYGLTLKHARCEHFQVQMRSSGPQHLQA
Outline: (§1)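 Hepa1c1c7 cells were seeded at 10,000 per well and grown 24 h. They were then exposed 48 h to compound (final DMSO 0.5% v/v) at about 4 × the NQO1 CD. After a PBS wash, cells got 5 µM 7-ethoxyresorufin plus 2 mM salicylamide in medium, 37 °C, 40 min. Resorufin was read at ex 530/em 590 nm, corrected for compound fluorescence. Ratio = (F treated − blank)/(F DMSO control − blank); mean ± SD, n = 3.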

[3] = target: NAD(P)H dehydrogenase [quinone] 1 (Mus musculus) (UniProt Q64669); experiment: Induction of NQO1 activity in mouse Hepa-1c1c7 cells assessed as induction ratio at 50 nM after 48 hrs by MTT assay relative to control; format: cell-based
NAD(P)H dehydrogenase [quinone] 1 (Mus musculus), sequence (Q64669 whole entry): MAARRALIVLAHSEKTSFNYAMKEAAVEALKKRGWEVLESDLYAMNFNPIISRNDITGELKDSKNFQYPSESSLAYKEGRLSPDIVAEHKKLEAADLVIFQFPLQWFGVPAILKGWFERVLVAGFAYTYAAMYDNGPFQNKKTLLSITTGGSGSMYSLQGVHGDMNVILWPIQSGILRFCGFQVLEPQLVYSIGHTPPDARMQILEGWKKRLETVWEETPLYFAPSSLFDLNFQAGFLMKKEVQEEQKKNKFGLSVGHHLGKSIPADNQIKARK
Outline: (§2)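 Hepa1c1c7 cells, 10,000 per well, 24 h, were then treated 48 h (DMSO ≤0.5%). Digitonin/EDTA lysates were assayed for menadione-dependent MTT-formazan formation using a G6P/G6PDH NADPH-generating mix with FAD at pH 7.4. The reaction ran 5 min, was stopped with dicoumarol, and read at A590. Degree of induction = (A test − blank)/(A control − blank). Ratios were read off the induction–concentration plot at the EROD test concentration.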

[4] = Ratio of induction of NQO1 activity to induction of CYP1 activity in mouse Hepa-1c1c7 cells at 50 nM after 48 hrs
[5] = target: NAD(P)H dehydrogenase [quinone] 1 (Mus musculus) (UniProt Q64669); experiment: Induction of NQO1 activity in mouse Hepa-1c1c7 cells assessed as induction ratio at 15 uM after 48 hrs by MTT assay relative to control; format: cell-based; outline: as §2
[6] = target: T1, CYP1A1; experiment: Induction of CYP1A1 activity in mouse Hepa-1c1c7 cells assessed as induction ratio at 15 uM by EROD assay relative to control; format: ADME, cell-based; outline: as §1
[7] = target: T1, CYP1A1; experiment: Induction of CYP1A1 activity in mouse Hepa-1c1c7 cells assessed as induction ratio at 0.01 uM after 48 hrs by EROD assay relative to control; format: ADME, cell-based
[8] = target: NAD(P)H dehydrogenase [quinone] 1 (Mus musculus) (UniProt Q64669); experiment: Induction of NQO1 activity in mouse Hepa-1c1c7 cells assessed as induction ratio at 0.01 uM after 48 hrs by MTT assay relative to control; format: cell-based; outline: as §2
[9] = target: NAD(P)H dehydrogenase [quinone] 1 (Mus musculus) (UniProt Q64669); experiment: Induction of NQO1 activity in mouse Hepa-1c1c7 cells assessed as drug level required to double basal enzyme activity after 48 hrs by MTT assay; format: cell-based
Outline: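 Hepa1c1c7 cells were grown in α-MEM with charcoal-treated FCS, 10,000 per well, 24 h. Compound was given 48 h (DMSO ≤0.5%) over a 10–100-fold range below cytotoxic levels, up to 25 µM. Cells were lysed with digitonin/EDTA. NQO1 was assayed by menadione-driven MTT reduction (G6P/G6PDH/NADP, FAD, Tris pH 7.4), quenched with dicoumarol, A590. CD is the concentration doubling basal activity, taken from the induction–concentration plot; mean ± SD, n = 3.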

[10] = Ratio of induction of NQO1 activity to induction of CYP1A1 activity in mouse Hepa-1c1c7 cells at 0.01 uM after 48 hrs

fold induction at 48 h, 0.05 µM [2] | Ratio [3] | Ratio [5] | fold induction at 15 µM [6] | fold induction at 48 h, 0.01 µM [7] | Ratio [8] | CD [9] | Structure (SMILES) | IC50 [1] | Ratio [4] | Ratio [10]
2.09 | 2.88 | – | – | – | – | – | O=C1Nc2ccccc2/C1=C1\C(=O)Nc2cc(Cl)ccc21 | > 25 µM | 1.38 | –
– | – | 5.06 | 1.89 | – | – | – | O=C1Nc2ccccc2/C1=C\c1ccc(F)cc1F | > 25 µM | – | –
– | – | – | – | 1.13 | 1.83 | 0.028 µM | O=c1cc(-c2ccccc2)oc2ccc3ccccc3c12 [BETA-NAPHTHOFLAVONE] | – | – | 1.62
